These results are taken from ChEMBL document CHEMBL3860038, “Discovery of (R,E)-N-(7-Chloro-1-(1-[4-(dimethylamino)but-2-enoyl]azepan-3-yl)-1H-benzo[d]imidazol-2-yl)-2-methylisonicotinamide (EGF816), a Novel, Potent, and WT Sparing Covalent Inhibitor of Oncogenic (L858R, ex19del) and Resistant (T790M) EGFR Mutants for the Treatment of EGFR Mutant …” (J Med Chem, 2016).

Structures are written as SMILES.

A short description of data set [1]: Intrinsic clearance in mouse liver microsomes. In kind it is ADME. Conditions: read-out: CLH. Background: Liver microsomes are a subcellular fraction often used to study metabolism.
A short description of data set [2]: Oral bioavailability in balb/c mouse at 20 mg/kg by liquid chromatography-tandem mass spectrometry. In kind it is ADME, organism-based. Conditions: in vivo. Summed up: (§1)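 Rodent PK in male balb/c mice and male Wistar rats; plasma drug levels by LC-MS/MS. Mouse oral dosing at 20 mg/kg, with compounds given as a 0.5% methylcellulose/0.5% Tween 80 suspension or as solutions (PEG300/D5W, or ethanol/PEG300 with Solutol or D5W), depending on compound.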

The nature of data set [3]: Drug metabolism in mouse liver microsomes assessed as oxidation at acrylate groups. It is filed as ADME.
Another data set has as its target Cytochrome P450 2D6 (Homo sapiens, UniProt P10635). Nature of the data set: Inhibition of CYP2D6 (unknown origin). It is filed as ADME.
The nature of data set [4]: Drug metabolism in rat liver microsomes assessed as oxidation at acrylate groups. It is filed as ADME.
Data set [5] in a line: Drug metabolism in rat liver microsomes assessed as oxidation at 7-methyl groups. It is filed as ADME.
Data set [6] in a line: Drug metabolism in mouse liver microsomes assessed as oxidation at 7-methyl groups. In kind it is ADME.
Data set [7] deals with Epidermal growth factor receptor (Homo sapiens, UniProt P00533, L858R/T790M). Nature of the data set: Inhibition of EGFR L858R/T790M mutant phosphorylation in human patient derived H1975 cells incubated for 3 hrs by ELISA method. It is filed as cell-based.
Chain of Epidermal growth factor receptor (Homo sapiens, UniProt P00533, L858R/T790M) (P00533 25-1210 T790M/L858R limits assumed): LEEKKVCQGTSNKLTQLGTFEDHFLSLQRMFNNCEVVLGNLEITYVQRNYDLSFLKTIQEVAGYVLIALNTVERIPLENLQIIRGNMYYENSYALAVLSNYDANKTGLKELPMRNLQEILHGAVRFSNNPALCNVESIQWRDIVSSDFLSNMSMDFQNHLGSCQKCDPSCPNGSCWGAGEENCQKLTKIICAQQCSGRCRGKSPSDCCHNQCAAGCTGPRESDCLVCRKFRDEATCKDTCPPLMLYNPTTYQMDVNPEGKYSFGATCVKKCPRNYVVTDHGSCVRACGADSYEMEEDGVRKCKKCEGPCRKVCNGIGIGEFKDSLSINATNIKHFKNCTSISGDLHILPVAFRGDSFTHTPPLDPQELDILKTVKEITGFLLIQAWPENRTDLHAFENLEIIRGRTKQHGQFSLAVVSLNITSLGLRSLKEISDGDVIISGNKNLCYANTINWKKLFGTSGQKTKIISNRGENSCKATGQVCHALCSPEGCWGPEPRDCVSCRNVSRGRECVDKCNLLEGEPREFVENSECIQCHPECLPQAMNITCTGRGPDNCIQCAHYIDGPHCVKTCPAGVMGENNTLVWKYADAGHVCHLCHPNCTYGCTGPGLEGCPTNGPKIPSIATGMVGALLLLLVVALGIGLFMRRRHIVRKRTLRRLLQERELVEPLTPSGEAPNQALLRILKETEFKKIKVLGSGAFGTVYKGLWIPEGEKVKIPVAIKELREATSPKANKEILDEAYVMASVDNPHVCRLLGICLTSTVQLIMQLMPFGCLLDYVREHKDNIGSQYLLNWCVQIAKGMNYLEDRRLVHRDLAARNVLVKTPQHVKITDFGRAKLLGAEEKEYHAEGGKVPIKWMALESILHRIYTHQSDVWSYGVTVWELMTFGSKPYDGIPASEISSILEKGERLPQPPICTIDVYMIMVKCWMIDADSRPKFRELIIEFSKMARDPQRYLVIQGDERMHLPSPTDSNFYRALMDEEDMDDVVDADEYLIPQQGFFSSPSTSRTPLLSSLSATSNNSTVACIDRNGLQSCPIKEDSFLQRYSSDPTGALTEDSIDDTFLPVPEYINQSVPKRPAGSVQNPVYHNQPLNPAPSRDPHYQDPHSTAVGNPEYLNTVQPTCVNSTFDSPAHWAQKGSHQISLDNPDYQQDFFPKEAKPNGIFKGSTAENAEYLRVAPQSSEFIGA
In a further data set the target is Cytochrome P450 3A4 (Homo sapiens, UniProt P08684). Description: Inhibition of CYP3A4 (unknown origin). In kind it is ADME.
Chain of Cytochrome P450 3A4 (P08684 whole entry): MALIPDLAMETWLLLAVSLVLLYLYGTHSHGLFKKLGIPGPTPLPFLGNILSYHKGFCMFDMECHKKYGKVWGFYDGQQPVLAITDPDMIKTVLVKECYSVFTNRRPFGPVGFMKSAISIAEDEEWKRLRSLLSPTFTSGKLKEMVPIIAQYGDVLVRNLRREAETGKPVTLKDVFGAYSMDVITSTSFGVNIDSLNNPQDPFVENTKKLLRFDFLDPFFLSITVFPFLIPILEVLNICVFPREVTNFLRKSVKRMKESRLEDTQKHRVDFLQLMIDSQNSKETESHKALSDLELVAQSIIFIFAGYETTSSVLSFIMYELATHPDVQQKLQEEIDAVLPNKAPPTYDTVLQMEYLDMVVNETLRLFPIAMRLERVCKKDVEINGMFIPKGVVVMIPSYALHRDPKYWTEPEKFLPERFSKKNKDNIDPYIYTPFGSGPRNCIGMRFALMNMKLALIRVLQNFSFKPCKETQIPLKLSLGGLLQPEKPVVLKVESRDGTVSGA
Data set [8] in a line: Drug metabolism in human liver microsomes assessed as oxidation at 7-methyl groups. It is filed as ADME.
Data set [9] in a line: Aqueous solubility of the compound at pH 6.8. In kind it is physicochemical.
The target of data set [10] is Epidermal growth factor receptor (Homo sapiens, UniProt P00533). Nature of the data set: Inhibition of wild type EGFR phosphorylation in human HaCaT cells incubated for 3 hrs by ELISA method. In kind it is cell-based. (In general: In an ELISA, binding on a coated surface is turned into a signal by an enzyme label.)
Chain of Epidermal growth factor receptor (Homo sapiens, UniProt P00533) (P00533 whole entry): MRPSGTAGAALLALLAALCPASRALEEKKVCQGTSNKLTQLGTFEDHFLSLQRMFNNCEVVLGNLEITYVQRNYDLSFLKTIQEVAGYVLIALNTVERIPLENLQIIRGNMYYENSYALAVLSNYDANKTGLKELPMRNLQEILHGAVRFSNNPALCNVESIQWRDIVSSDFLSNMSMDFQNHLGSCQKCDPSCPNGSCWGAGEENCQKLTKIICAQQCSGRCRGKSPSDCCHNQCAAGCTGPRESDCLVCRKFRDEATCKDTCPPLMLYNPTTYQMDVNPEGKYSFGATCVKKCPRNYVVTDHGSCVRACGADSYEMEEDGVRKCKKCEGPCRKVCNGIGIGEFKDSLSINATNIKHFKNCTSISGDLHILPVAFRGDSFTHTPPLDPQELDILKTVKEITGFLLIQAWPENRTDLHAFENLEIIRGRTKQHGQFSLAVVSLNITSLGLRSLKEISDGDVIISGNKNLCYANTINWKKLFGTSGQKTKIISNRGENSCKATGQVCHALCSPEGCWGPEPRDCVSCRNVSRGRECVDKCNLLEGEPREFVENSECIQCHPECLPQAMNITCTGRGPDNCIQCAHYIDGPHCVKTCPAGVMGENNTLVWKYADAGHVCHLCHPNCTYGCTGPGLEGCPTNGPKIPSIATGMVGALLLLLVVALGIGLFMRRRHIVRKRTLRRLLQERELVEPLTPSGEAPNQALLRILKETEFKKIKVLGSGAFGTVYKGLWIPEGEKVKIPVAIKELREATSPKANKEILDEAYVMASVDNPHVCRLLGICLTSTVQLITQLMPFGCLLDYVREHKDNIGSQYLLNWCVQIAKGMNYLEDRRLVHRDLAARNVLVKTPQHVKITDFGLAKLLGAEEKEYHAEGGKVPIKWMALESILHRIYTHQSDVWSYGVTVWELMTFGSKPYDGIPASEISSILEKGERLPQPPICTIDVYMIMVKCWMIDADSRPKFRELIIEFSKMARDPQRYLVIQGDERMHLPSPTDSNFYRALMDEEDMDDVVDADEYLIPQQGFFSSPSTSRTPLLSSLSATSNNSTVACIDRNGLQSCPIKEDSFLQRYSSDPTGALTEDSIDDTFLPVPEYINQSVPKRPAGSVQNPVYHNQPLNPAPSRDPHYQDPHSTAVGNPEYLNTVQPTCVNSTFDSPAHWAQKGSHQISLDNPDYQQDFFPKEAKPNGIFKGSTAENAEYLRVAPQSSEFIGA
The nature of data set [11]: Drug metabolism in human liver microsomes assessed as oxidation at acrylate groups. In kind it is ADME.
Data set [12] is described as follows: Inhibition of EGFR E746 to A750 deletion mutant phosphorylation in human patient derived HCC827 cells incubated for 3 hrs by ELISA method. It is filed as cell-based. Conditions: HCC827, 3 h. Summed up:
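HCC827 cells plated at 7500/well in 5% FBS/RPMI and left overnight at 37 °C. Then 3 h with a 12-point compound dilution series, no EGF stimulation. Lysed in Triton/protease/phosphatase-inhibitor buffer. Phospho-EGFR (Y1173) read by sandwich ELISA: anti-EGFR capture, anti-phospho-EGFR, anti-rabbit-HRP, chemiluminescence. IC50 from at least duplicates.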

Data set [13] is described as follows: Clearance in balb/c mouse at 5 mg/kg, iv by liquid chromatography-tandem mass spectrometry. In kind it is ADME, organism-based. Conditions: in vivo. Summed up:
as §1

The target in a further data set is Cytochrome P450 2C9 (Homo sapiens, UniProt P11712). Nature of the data set: Inhibition of CYP2C9 (unknown origin). It is filed as ADME.
Chain of Cytochrome P450 2C9 (P11712 whole entry): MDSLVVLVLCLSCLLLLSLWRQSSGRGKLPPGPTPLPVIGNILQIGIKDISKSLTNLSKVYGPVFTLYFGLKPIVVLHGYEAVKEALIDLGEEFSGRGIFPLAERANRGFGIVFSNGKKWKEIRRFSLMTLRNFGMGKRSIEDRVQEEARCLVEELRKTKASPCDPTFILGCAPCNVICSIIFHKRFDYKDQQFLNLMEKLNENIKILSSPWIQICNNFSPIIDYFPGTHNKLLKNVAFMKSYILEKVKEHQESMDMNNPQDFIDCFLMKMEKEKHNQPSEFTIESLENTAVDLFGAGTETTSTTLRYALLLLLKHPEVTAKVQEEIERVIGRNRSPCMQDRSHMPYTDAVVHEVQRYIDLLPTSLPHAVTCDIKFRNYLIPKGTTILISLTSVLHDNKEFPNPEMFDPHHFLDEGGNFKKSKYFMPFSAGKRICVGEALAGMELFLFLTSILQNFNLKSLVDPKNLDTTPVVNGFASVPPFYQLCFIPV
The nature of data set [14]: Intrinsic clearance in human liver microsomes. In kind it is ADME. Conditions: read-out: CLH.
A short description of data set [15]: Glutathione reactivity assessed as GSH adduct formation incubated for 1 hr using 10 mM glutathione. In a few lines: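 Compound incubated 1 h with 10 mM glutathione; GSH adduct formation measured.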
The target in data set [16] is Epidermal growth factor receptor (Homo sapiens, UniProt P00533, L858R). Description: Inhibition of EGFR L858R mutant phosphorylation in human patient derived H3255 cells incubated for 3 hrs by ELISA method. In kind it is cell-based.
Chain of Epidermal growth factor receptor (Homo sapiens, UniProt P00533, L858R) (P00533 25-1210 L858R limits assumed): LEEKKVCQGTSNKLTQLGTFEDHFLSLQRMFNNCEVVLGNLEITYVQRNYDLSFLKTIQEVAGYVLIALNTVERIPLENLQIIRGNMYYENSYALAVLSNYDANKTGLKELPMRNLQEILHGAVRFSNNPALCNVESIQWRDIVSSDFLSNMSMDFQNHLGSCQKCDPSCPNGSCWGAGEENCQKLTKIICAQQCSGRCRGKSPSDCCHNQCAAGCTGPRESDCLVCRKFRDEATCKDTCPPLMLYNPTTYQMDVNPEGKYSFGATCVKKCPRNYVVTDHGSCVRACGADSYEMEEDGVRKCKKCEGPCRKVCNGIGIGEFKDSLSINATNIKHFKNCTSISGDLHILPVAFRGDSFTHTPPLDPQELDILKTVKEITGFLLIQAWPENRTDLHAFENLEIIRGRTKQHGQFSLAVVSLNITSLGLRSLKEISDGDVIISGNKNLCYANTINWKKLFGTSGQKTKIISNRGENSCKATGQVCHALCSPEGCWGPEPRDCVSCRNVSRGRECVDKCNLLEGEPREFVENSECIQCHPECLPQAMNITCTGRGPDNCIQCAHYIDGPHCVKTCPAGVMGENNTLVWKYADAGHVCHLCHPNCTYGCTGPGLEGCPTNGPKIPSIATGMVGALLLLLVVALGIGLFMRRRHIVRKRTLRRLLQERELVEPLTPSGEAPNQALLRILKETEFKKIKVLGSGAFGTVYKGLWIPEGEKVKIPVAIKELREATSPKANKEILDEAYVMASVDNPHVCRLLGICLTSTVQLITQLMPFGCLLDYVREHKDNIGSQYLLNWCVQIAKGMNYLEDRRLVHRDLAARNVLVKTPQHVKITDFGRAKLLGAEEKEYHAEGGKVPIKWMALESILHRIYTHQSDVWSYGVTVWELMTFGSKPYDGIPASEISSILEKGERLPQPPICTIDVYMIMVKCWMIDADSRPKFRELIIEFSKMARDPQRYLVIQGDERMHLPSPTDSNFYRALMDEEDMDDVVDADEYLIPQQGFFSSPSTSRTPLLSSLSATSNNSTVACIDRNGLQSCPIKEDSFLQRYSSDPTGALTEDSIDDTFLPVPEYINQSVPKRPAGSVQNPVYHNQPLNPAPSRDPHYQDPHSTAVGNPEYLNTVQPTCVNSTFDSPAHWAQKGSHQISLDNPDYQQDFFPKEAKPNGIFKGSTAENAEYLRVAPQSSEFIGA
A short description of data set [17]: AUC in balb/c mouse at 20 mg/kg, po by liquid chromatography-tandem mass spectrometry. Conditions: in vivo. It is filed as ADME, organism-based. In a few lines: as §1

Chain of Cytochrome P450 2D6 (P10635 whole entry): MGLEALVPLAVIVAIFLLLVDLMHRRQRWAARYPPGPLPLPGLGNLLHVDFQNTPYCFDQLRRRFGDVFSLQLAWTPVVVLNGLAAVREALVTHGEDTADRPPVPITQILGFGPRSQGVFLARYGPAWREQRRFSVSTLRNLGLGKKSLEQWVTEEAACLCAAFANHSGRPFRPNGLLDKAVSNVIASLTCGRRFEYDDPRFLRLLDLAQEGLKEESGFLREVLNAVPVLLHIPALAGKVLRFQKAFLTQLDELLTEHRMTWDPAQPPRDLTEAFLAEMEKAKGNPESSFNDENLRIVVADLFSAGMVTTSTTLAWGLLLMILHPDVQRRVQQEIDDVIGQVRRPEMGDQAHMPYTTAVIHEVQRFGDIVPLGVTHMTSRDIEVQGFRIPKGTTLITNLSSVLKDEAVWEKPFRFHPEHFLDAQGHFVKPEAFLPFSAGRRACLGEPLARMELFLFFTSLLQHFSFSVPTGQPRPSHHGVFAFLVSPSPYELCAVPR

As for `C=CC(=O)N1CCCC[C@@H](n2c(NC(=O)c3cccc(C(F)(F)F)c3)nc3cccc(C)c32)C1`, the microsomal CLint was determined as 245 µL/min/mg in [1] and 83 µL/min/mg in data set [14]. Besides, in [2], the bioavailability (as a rule, the share of a dose that reaches the circulation, judged against a reference dose that is usually intravenous) was 6%. For the same molecule, the Drug metabolism entry in data set [3], in data set [4], in [5], in data set [6], in data set [8] and in data set [11] was “Metabolite_Detected” in each case. Besides, the Drug metabolism in data set [15] is below 5%. The 50% inhibitory concentration (IC50) (commonly the concentration that inhibits the measured activity by half) at Cytochrome P450 2D6 is above 25000 nM; in [7], 1.39 nM; at Cytochrome P450 3A4, 3500 nM; in data set [10], 250 nM; in data set [12], 3.93 nM; against Cytochrome P450 2C9, 3400 nM. In [16], this molecule showed a concentration for half-maximal inhibition (IC50) of 14.8 nM. Further, in [9], the solubility (as a rule, the concentration that dissolves in the medium under given conditions) was below 2 µM. Further, in data set [13], the clearance (in general, a measure of how efficiently the substance is removed, as volume per time) amounted to 54 mL/min/kg. For the same molecule, the exposure (AUC) (as a rule, concentration integrated over time) in [17] is 0.808 µM·h.
